Measurements as given in publication PMC4479701 (mBio, 2015).
Converted amounts (≈) assume the structure as drawn.

Key:
C. albicans SC 5314 = assay: Mouse model of invasive candidiasis; format: in vivo, mouse (CBA/J); conditions: after 21 days of infection; 1.2 mg/kg/day i.p.; 8 mice per group
Procedure, shortened: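 Female CBA/J mice, 8 weeks old (8 per group), were infected i.v. with 100 µl containing 10^5 C. albicans SC-5314. Test compound was given i.p. at 1.2 mg/kg/day in 100 µl PBS with 0.4% DMSO immediately after inoculation; untreated mice received vehicle. Survival was monitored. Organs of survivors were homogenized in 10 ml PBS, diluted tenfold, and plated on YPD at 30°C for 72 h for CFU.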

C. neoformans [1] = assay: Transmission electron microscopy, intracellular vesicles; format: cell-based; conditions: 4 µg/ml, 6 h; untreated 0.33 ± 0.36
C. neoformans [2] = assay: Mouse model of cryptococcosis, intranasal infection; format: in vivo, mouse (CBA/J); conditions: 1.2 mg/kg/day i.p.
Procedure, shortened: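 Mice (10 per group) were infected by nasal inoculation of 20 µl containing 5 × 10^5 C. neoformans. Test compound was given i.p. at 1.2 mg/kg/day in 100 µl PBS with 0.4% DMSO, starting 2 h after inoculation. Survival followed up to 60 days. Organs of survivors were homogenized in 10 ml PBS, diluted serially 1:10, plated on YPD, and incubated at 30°C for 72 h for CFU.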

In vitro toxicity = format: cell-based, murine; conditions: mouse, J774.16 macrophage cells
Procedure, shortened: (§1)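 J774.16 murine macrophages were kept in DMEM with 10% FBS and 1% pen-strep, and used until passage eight. At passage 7, 10^5 cells/well were allowed to adhere for 14 h. Test compound was then added at 0.1 to 100 µg/ml, with drug-free wells as controls. Incubation at 37°C, 5% CO2.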

J774 cells = assay: In vitro toxicity; format: cell-based, murine
Procedure, shortened: as §1

C. neoformans cells [3] = assay: In vitro killing assay; format: cell-based
Procedure, shortened: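 An overnight C. neoformans culture was washed in PBS and resuspended in HEPES-buffered YNB, pH 7.4. 2 × 10^4 cells were exposed to 1, 2 or 4 µg/ml test compound in 10 ml (0.4% DMSO final), at 37°C, 5% CO2, on a rotary shaker at 200 rpm. Aliquots taken at time points were diluted, plated on YPD, incubated 72 h at 30°C, and CFU counted.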

Candida spp. = assay: In vitro susceptibility; format: cell-based; conditions: most Candida spp. examined
Procedure, shortened: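 Inoculum prepared per CLSI M27-A3. Plates incubated at 37°C with 5% CO2 for 24 to 96 h. MIC was the lowest concentration inhibiting 50% of growth versus the drug-free control. Minimum fungicidal concentration was also measured: serial dilutions from wells were plated on YPD agar, and MFC was the lowest concentration yielding three or fewer colonies (99% of inoculum killed).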

[4] = In vivo toxicity, blood work; design: species or system mouse (CBA/J)
Procedure, shortened: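 Female CBA/J mice, 4 weeks old: five received 1.2 mg/kg/day test compound for 60 days, and three controls received a daily solvent injection. On day 60, blood was collected into one K2EDTA tube and one plain tube allowed to clot.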

C. neoformans [5] = assay: Mouse model of cryptococcosis, intravenous infection; format: in vivo, mouse (CBA/J); conditions: 8 mice per group, vehicle 7.0 ± 1.1
C. neoformans [6] = assay: Synergism assay; format: cell-based
P. murina [7] = assay: Murine pneumocystosis, CD4-depleted; format: in vivo, mouse (C3H/HeN); conditions: 1.25 mg/kg/day
Procedure, shortened: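 Twelve mice were CD4-depleted with 300 µg GK 1.5 antibody i.p. on days 1, 3 and 7. They were infected by exposure to P. murina-infected mice, then given 100 µg GK 1.5 i.p. weekly for 6 weeks. Treatment followed at 1.25 or 12.5 mg/kg/day for 14 days, with GK 1.5 continued; controls received vehicle.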

P. murina [8] = assay: Murine pneumocystosis, corticosteroid-immunosuppressed; format: in vivo, mouse (C3H/HeN); conditions: mice immunosuppressed with corticosteroids
Procedure, shortened: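 Corticosteroid-immunosuppressed mice were infected with P. murina by cohousing with seed mice for 2 weeks. […] Treatment lasted 13 days. Lung homogenate slides were stained with Diff-Quik for trophic forms and cresyl echt violet for asci.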

C. neoformans cells [9] = assay: In vitro passages, development of resistance; format: cell-based; conditions: 15 days of in vitro passages (120 generations), 10^6 cells/ml; data not shown
[10] = tested on: sphingolipids of C. neoformans; assay: Sphingolipid profiling by TLC and LC-MS; format: cell-based; conditions: LC-MS; D0 data not shown
[11] = tested on: GlcCer synthesis in J774.16 cells; assay: Labeling of mammalian cells with [3H]palmitate, TLC of GlcCer; format: cell-based, murine; conditions: [3H]palmitate labeling, 6 h
Procedure, shortened: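 J774.16 macrophages (5 × 10^6 cells/ml) adhered for 14 h in six-well plates. They were exposed for 4 h to test compound at the concentrations used for the fungal labeling, then given 30 µCi/ml [3H]palmitic acid for a further 2 h.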

[12] = tested on: GlcCer synthesis in C. neoformans; assay: In vivo labeling with [3H]palmitate, TLC of GlcCer; format: cell-based; conditions: [3H]palmitate labeling
Cryptococcus neoformans = assay: In vitro susceptibility testing; format: cell-based; conditions: Cryptococcus neoformans

For O=C(NN=Cc1ccc(O)c(Br)c1)c1cccc(Br)c1 [D0, 3-bromo-N′-(3-bromo-4-hydroxybenzylidene) benzohydrazide], the mice still alive (C. albicans SC 5314) was 75%, the “numbers of vesicles per square micrometer of cell surface area” value (C. neoformans [1]) was 0.93 ± 0.54 and the “brain tissue burden (CFU)” value (C. neoformans [2]) was “eradication of fungal cells”. For the same compound, the “lung tissue burden (CFU)” value (C. neoformans [2]) was “decrease of fungal load”, the “mice surviving C. neoformans infection” value (C. neoformans [2]; up to 60 days, 10 mice per group) was 70% and the EC50 at 48 h (In vitro toxicity) was 50 µg/mL (≈ 126 µM). The EC50/MIC80 selectivity index (J774 cells; J774 EC50 versus MIC) was over 100, the “selectivity index (EC50/MIC ratio)” value (J774 cells; macrophage cell line) was over 50 and the type of killing (C. neoformans cells [3]; time-kill assay, 37°C, 5% CO2, pH 7.4) was “time-dependent killing”. For the same compound, the dead cells (C. neoformans cells [3]; within 24 h) was 100%, the in vitro susceptibility (Candida spp.) was “resistant” and the “all other blood parameters for liver and kidney function” value ([4]; after 60 days of treatment) was “normal”. For the same compound, the tolerability in animals ([4]; mouse, in vivo) was “well tolerated”, the “survival, days postinfection” value (C. neoformans [5]; 1.2 mg/kg/day i.p.) was 10.5 ± 4.2 days and the interaction category (C. neoformans [6]; combined with caspofungin) was “additive (additive effect, FIC = 1)”. For the same compound, the interaction category (C. neoformans [6]; combined with fluconazole) was “highly synergistic”, the interaction category (C. neoformans [6]; combined with tunicamycin) was “additive (additive effect, FIC = 1)” and the survival (P. murina [7]) was “significantly improved survival”. For the same compound, the toxicity (P. murina [7]) was “no apparent signs of toxicity”, the toxicity (P. murina [8]) was “some toxicity” and the development of resistance (C. neoformans cells [9]) was “did not develop resistance”. For the same compound, the “levels of C18 hydroxyceramide and its desaturated and methylated forms” value [10] was “decreased”, the “synthesis of mammalian GlcCer or other sphingolipids” value [11] was “no significant changes” and the “synthesis of GlcCer” value [12] was “significantly inhibited”.

With C[C@@H]1[C@H](O)[C@@H](C)/C=C/C=C/C=C/C=C/C=C/C=C/C=C/[C@H](O[C@@H]2O[C@H](C)[C@@H](O)[C@H](N)[C@@H]2O)C[C@@H]2O[C@](O)(C[C@@H](O)C[C@@H](O)[C@H](O)CC[C@@H](O)C[C@@H](O)CC(=O)O[C@H]1C)C[C@H](O)[C@H]2C(=O)O [amphotericin B, reference compound] the “survival, days postinfection” value (C. neoformans [5]; 1.2 mg/kg/day i.p.) was 23.5 ± 6.5 days.

With OC(Cn1cncn1)(Cn1cncn1)c1ccc(F)cc1F [fluconazole, reference compound] the “survival, days postinfection” value (C. neoformans [5]; 10 mg/kg/day i.p.) was 10 ± 2 days and the MIC (Cryptococcus neoformans) was over 64 µg/mL.
